Measured values published in ChEMBL document CHEMBL1134343, “Reduction in glucose levels in STZ diabetic rats by 4-(2,2-dimethyl-1-oxopropyl)benzoic acid: a prodrug approach for targeting the liver” (J Med Chem, 2001).

Key:
[1] = Percent control of glucose in normal 18 hr-fasted rat model dosed at 100 umol/Kg; assay type: functional
Outline: (§1)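 Male Sprague-Dawley rats fasted 18 h, single oral dose of 100 µmol/kg in 0.5% carboxymethylcellulose/0.2% Tween-80 in water, or vehicle alone, N = 5/group. Serum glucose and β-hydroxybutyrate measured in cardiac-puncture blood at 3 h postdose. Expressed as percent of vehicle control; Student's t-test.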

[2] = test system: Rattus norvegicus; assay: Percent efficacy (reduction in blood glucose) at 70 umol/kg in STZ diabetic rats after 11.25 days.; assay type: functional
Outline: (§2)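 Sprague-Dawley rats on a high-fat diet made diabetic with STZ 40 mg/kg i.v. (tail vein). Selected by blood glucose >200 mg/dL at day 5 and by an 18 h fast plus oral dextrose load (1.35 g/kg). Dosed orally once daily for 11 days, 70 µmol/kg in CMC/Tween-80 vehicle, N = 9/group. Food removed during the 0–6 h window. Tail-tip glucose at 6 h postdose on days 8 and 11, expressed as percent efficacy (100% = 60 mg/dL).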

[3] = Percent control of beta-hydroxybutyrate in normal 18 hr-fasted rat model dosed at 100 umol/Kg; assay type: functional; outline: as §1
[4] = test system: Rattus norvegicus; assay: Percent efficacy (reduction in blood glucose) at 70 umol/kg in STZ diabetic rats after 8.25 days.; assay type: functional; outline: as §2
[5] = Area under the curve was evaluated by plasma concentration and time curve in normal rat after oral dosing of 300 uM/kg; assay type: ADME, organism-based
Outline: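 Normal Sprague-Dawley rats, single oral dose of 300 µmol/kg in 0.5% carboxymethylcellulose/0.2% Tween-80 in water, N = 5/group. Tail-tip blood taken at 2, 4, 7, 8, 24, 36 and 48 h postdose and centrifuged. Plasma AUC0-48h of active metabolite 3.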

[6] = test system: Rattus norvegicus; assay: Percent change in heart weight in a 28-day safety study in normal Sprague-Dawley rats at 550 uM/kg/day.; assay type: functional
Outline: (§3)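 28-day safety study in normal Sprague-Dawley rats dosed daily at 380, 550 or 700 µmol/kg/day. Body weight given as percent of control. Organ weight calculated as [organ/body weight (treated)]/[organ/body weight (control)]. Significance reported at p < 0.05 and p < 0.01.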

[7] = test system: Rattus norvegicus; assay: Percent change in testes weight in a 28-day safety study in normal Sprague-Dawley rats at 380,550, and 700 uM/kg/day.; assay type: functional, Testis; outline: as §3
[8] = species: Rattus norvegicus; assay: Effective dose against beta- Hydroxybutyrate in Normal 18 hr-fasted rat model; assay type: functional
[9] = test system: Rattus norvegicus; assay: Percent change in liver weight in a 28-day safety study in normal Sprague-Dawley rats at 550 uM/kg/day.; assay type: functional; outline: as §3
[10] = test system: Rattus norvegicus; assay: Percent change in body weight in a 28-day safety study in normal Sprague-Dawley rats at 700 uM/kg/day.; assay type: functional; outline: as §3
[11] = test system: Rattus norvegicus; assay: Percent change in testes weight in a 28-day safety study in normal Sprague-Dawley rats at 700 uM/kg/day.; assay type: functional, Testis; outline: as §3
[12] = test system: Rattus norvegicus; assay: Percent change in heart weight in a28-day safety study in normal Sprague-Dawley rats at 700 uM/kg/day.; assay type: functional; outline: as §3
[13] = test system: Rattus norvegicus; assay: Percent change in liver weight in a 28-day safety study in normal Sprague-Dawley rats at 700 uM/kg/day.; assay type: functional; outline: as §3
[14] = test system: Rattus norvegicus; assay: Percent change in testes weight in a 28-day safety study in normal Sprague-Dawley rats at 380 uM/kg/day.; assay type: functional, Testis; outline: as §3
[15] = test system: Rattus norvegicus; assay: Percent change in liver weight in a 28-day safety study in normal Sprague-Dawley rats at 380 uM/kg/day.; assay type: functional; outline: as §3
[16] = test system: Rattus norvegicus; assay: Percent change in body weight in a 28-day safety study in normal Sprague-Dawley rats at 380 uM/kg/day.; assay type: functional; outline: as §3
[17] = test system: Rattus norvegicus; assay: Percent change in heart weight in a 28-day safety study in normal Sprague-Dawley rats at 380 uM/kg/day.; assay type: functional; outline: as §3
[18] = species: Rattus norvegicus; assay: Effective dose of the compound.; assay type: functional

AUC [5] [µg·h/mL]	SMILES	Control [1] [%]	Efficacy [2] [%]	Control [3] [%]	Efficacy [4] [%]	also measured
–	CCCCCCCC/C=C/CCCCCCCC(=O)OCC(COCc1ccc(C(=O)C(C)(C)C)cc1)OC(=O)CCCCCCC/C=C/CCCCCCCC (stereo not drawn)	95.1	21.8	<20.7	9.5	–
–	CC(C)(C)C(=O)c1ccc(C(=O)OCC(COC(=O)c2ccc(C(=O)C(C)(C)C)cc2)(COC(=O)c2ccc(C(=O)C(C)(C)C)cc2)COC(=O)c2ccc(C(=O)C(C)(C)C)cc2)cc1	109.4	–	96.2	–	–
1460	CCCCCCCCCCCCCCCC(=O)OCC(COC(=O)c1ccc(C(=O)C(C)(C)C)cc1)OC(=O)CCCCCCCCCCCCCCC (stereo not drawn)	<63	<90.2	<20.5	<75.7	–
–	CC(C)(C)C(=O)c1ccc(COCc2ccc(COCc3ccc(C(=O)C(C)(C)C)cc3)o2)cc1	<79.7	-3.9	<17.3	6.2	–
–	CCCCCCCCCCCCCCCC(=O)OCC(COCc1ccc(C(=O)C(C)(C)C)cc1)OC(=O)CCCCCCCCCCCCCCC (stereo not drawn)	97.8	-46.4	<31.2	0.4	–
1480	CC(C)(C)C(=O)c1ccc(C(=O)OC(CO)CO)cc1	<59.3	<88.1	<10.9	<67.4	–
–	CC(C)(C)C(=O)c1ccc(COCC(O)CO)cc1 (stereo not drawn)	77.6	4.3	<33.5	5.7	–
885	CCCCCCCCCCCCCCCC(=O)OCC(COC(=O)CCCCCCCCCCCCCCC)OC(=O)c1ccc(C(=O)C(C)(C)C)cc1	<60.7	<84.7	<23.6	62.5	–
–	CCCCCCCCOCC(COCCCCCCCC)OC(=O)c1ccc(C(=O)C(C)(C)C)cc1	<82.9	–	<20.1	–	–
–	CC(C)(C)C(=O)c1ccc(CSCCSCc2ccc(C(=O)C(C)(C)C)cc2)cc1	79.7	–	82.6	–	–
–	CC(C)(C)C(=O)c1ccc(CSCc2ccccc2)cc1	68.9	–	59.5	–	–
930	CCCCCCCCCCCCCCCC(=O)OCC(COC(=O)CCCCCCCCCCCCCCC)OC(=O)CCc1ccc(C(=O)C(C)(C)C)cc1	<71.6	<97.5	<24.6	<84	–
–	CC(C)(C)C(=O)c1ccc(C(=O)OCCC(COC(=O)c2ccc(C(=O)C(C)(C)C)cc2)COC(=O)c2ccc(C(=O)C(C)(C)C)cc2)cc1	98.6	–	<28.8	–	Change [6]: 100%; Change [7]: 100%; ED50 [8]: 96.2 mg/kg/day; Change [9]: 101%
1160	CC(C)(C)C(O)c1ccc(C(=O)OCC(COC(=O)c2ccc(C(O)C(C)(C)C)cc2)OC(=O)c2ccc(C(O)C(C)(C)C)cc2)cc1 (stereo not drawn)	<57	<61	<32.5	49.8	–
1130	COCC(COC)OC(=O)c1ccc(C(=O)C(C)(C)C)cc1	<69.4	54.9	<15.5	<75.8	–
–	CC(C)(C)C(=O)c1ccc(COC/C=C/COCc2ccc(C(=O)C(C)(C)C)cc2)cc1	88.1	-5.3	<15	1.4	–
1780	CC(C)(C)C(=O)c1ccc(C(=O)OCC(O)COC(=O)c2ccc(C(=O)C(C)(C)C)cc2)cc1	<58.4	<111.1	<11.9	<99.5	–
1450	CC(C)(C)C(=O)c1ccc(C(=O)OCC(O)CO)cc1 (stereo not drawn)	<56.1	<55.1	<13.6	41.6	–
–	CC(C)(C)C(=O)c1ccc(COCCN2CCOCC2)cc1	98.2	-5.9	<23.8	<-13.1	–
92	CCCCCCCCCCCCCCCC(=O)OCC(COC(=O)CCCCCCCCCCCCCCC)OCc1ccc(C(=O)C(C)(C)C)cc1	111.6	35.5	<57.2	24.8	ED50 [8]: 127 mg/kg/day
–	CC(C)(C)C(=O)c1ccc(COCC(COCc2ccc(C(=O)C(C)(C)C)cc2)OCc2ccc(C(=O)C(C)(C)C)cc2)cc1	74.1	3.8	<19.6	25.9	–
–	CC(C)(C)C(=O)c1ccc(COCc2cccc(COCc3ccc(C(=O)C(C)(C)C)cc3)n2)cc1	98.2	-6.8	<32.5	18.2	–
1510	Cc1ccc(C2(C(C)(C)C)OCCO2)cc1	<58	<64	<12	<52	Change [10]: <76%; Change [11]: <46%; Change [12]: 92%; Change [13]: 215%
–	CC(C)(C)C(=O)c1ccc(COCC2(COCc3ccc(C(=O)C(C)(C)C)cc3)CCCO2)cc1	<78.1	40.1	<12.7	45.6	–
128	CC(C)(C)C(=O)c1ccc(C(=O)OCC(COC(=O)c2ccc(C(=O)C(C)(C)C)cc2)OC(=O)c2ccc(C(=O)C(C)(C)C)cc2)cc1	82.2	<103.6	<22.9	<103.7	Change [14]: 102%; Change [15]: <113%; Change [16]: 95%; ED50 [8]: 88 mg/kg/day; Change [17]: 101%
–	CC(C)(C)C(=O)c1ccc(C(=O)OCC(CO)(CO)COC(=O)c2ccc(C(=O)C(C)(C)C)cc2)cc1	<68.9	–	<14.3	–	ED50 [18]: 3.4 mg/kg/day
645	CCCCCCCCCCCCCCCC(=O)OC(CO)COC(=O)c1ccc(C(=O)C(C)(C)C)cc1 (stereo not drawn)	<60.7	<64.5	<22.7	<69.8	–
